Published values from different studies.
Protocols differ between the studies behind these lines.
Cell line: MCF7
Read-out: cell growth or viability

| Compound | assay | setting | IC50 |
| --- | --- | --- | --- |
| COCO[C@@H]1[C@H]2OC(C)(C)O[C@H]2[C@H](O[C@H]2C[C@H]3OC(C)(C)OC[C@]34[C@@H]3[C@@H](CC[C@]4(O)C2)[C@@]2(O)CC[C@H](CO)[C@@]2(C)C[C@H]3OCOC)O[C@H]1C | resazurin | 72 h | > 100 µM |
| O=c1ccc2ccc3occc3c2o1 | WST-1 | 48 h | 7 µM |
| CCN1C(=O)SC[C@H]1[C@@]1(O)C[C@H]2C[C@@H](CC[C@H](C)/C=C\C=C\CC/C(C)=C\C(=O)O2)O1 | MTT | 72 h | 0.95 µM |
| COc1ccc(/C=C\c2cc(OC)c(OC)c(OC)c2)cc1 | SRB | 48 h | 0.0048 µM |
| COC1(C2CSC(=O)N2)CC2CC(CCC(C)C=CC=CCCC(C)=CC(=O)O2)O1 (centres unmarked) | MTT | 72 h | 10.2 µM |
| O=C(Oc1ccc(Cl)cc1)[c-]1cccc1.[Fe+2].c1cc[cH-]c1 | MTT | 72 h | 33 µM |
| COc1cc2c3c(n(CCCN4CCOCC4)c(=O)c2cc1OC)-c1cc2c(cc1C3=O)OCO2 | – | 72 h | 0.288 µg/mL |
| N.N.[Cl][Pt][Cl] | MTT | 48 h | 15.6 µM |
| O=C1[O][Pt]2([NH][C@@H]3CCCC[C@H]3[NH]2)[O]C1=O | MTT | 96 h | 2.6 µM |
| COc1c2ccoc2cc2oc(=O)ccc12 | WST-1 | 48 h | 34.5 µM |
| CO[C@]1([C@@H]2CSC(=O)N2C(=O)c2ccccc2)C[C@H]2C[C@@H](CC[C@H](C)/C=C\C=C\CC/C(C)=C\C(=O)O2)O1 | MTT | 72 h | 0.55 µM |
| c1ccc2c(c1)CCc1c-2[nH]c2ccccc12 | MTT | 72 h | > 75 µM |
| CO[C@]1([C@@H]2CSC(=O)N2CCCO)C[C@H]2C[C@@H](CC[C@H](C)/C=C\C=C\CC/C(C)=C\C(=O)O2)O1 | MTT | 72 h | 19.2 µM |
| O=C(Oc1ccc(-n2cccc2)cc1)[c-]1cccc1.[Fe+2].c1cc[cH-]c1 | MTT | 72 h | 1.4 µM |
| [Cl-].[Cl-].[Co+2] | MTT | 48 h | > 150 µM |
| CCC1(c2ccc(N)cc2)CCC(=O)NC1=O (centres unmarked) | CCK-8 | 48 h | > 50 µM |
| C/C1=C/C(=O)O[C@@H]2C[C@@H](CC[C@H](C)/C=C\C=C\CC1)O[C@@](OCCc1ccccc1)([C@@H]1CSC(=O)N1)C2 | MTT | 72 h | 0.1 µM |
| COc1c2c(cc3c1OCO3)[C@]13C=C[C@H](OC)C[C@@H]1[N@](C2)C[C@H]3OC(=O)c1ccco1 | WST-1 | – | > 10 µM |
| CO[C@]1([C@@H]2CSC(=O)N2C)C[C@H]2C[C@@H](CC[C@H](C)/C=C\C=C\CC/C(C)=C\C(=O)O2)O1 | MTT | 72 h | 13.1 µM |
| O=C(O)CCCc1ccc(N(CCCl)CCCl)cc1 | CCK-8 | 48 h | 38.5 µM |
